Assay results published in PubChem BioAssay.
Calls of active or inactive are those of the source.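 How the source made its calls, unless noted: active means viability at or below 30% in both replicate assays; inconclusive means viability at or below 30% in just one of the two assays; inactive means the rest.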

Legend:
[1] = reduced viability of SK-BR-3 breast cancer cells – cell-based, 24 h, human, pilot screen (AID 572;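 active means viability at or below 10% of carrier control in both of two separate runs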;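 further: compound exposure lasted between 18 and 24 h rather than exactly 24 h; 100% = carrier-treated control wells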); conditions: SK-BR-3 viability, CellTiter-Glo luminescence, at 10 µM, stronger effect = lower value
[2] = HUVEC growth inhibition – cell-based, human, primary screen (AID 575); conditions: HUVEC proliferation, CellTiter-Glo luminescence, 72 h; at 10 µM; stronger effect = lower value;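 further: 100% = median of untreated cell wells with 0.1% DMSO on each plate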
In short: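 Material: primary human umbilical vein endothelial cells / Schedule: 72 h exposure, 37 °C, 5% CO2, 30 min RT equilibration / Signal: ATP-based CellTiter-Glo luminescent read / Read-out basis: percent of median DMSO-control luminescence / Control set: 32 DMSO-only cell-control wells (high), 32 MePR drug-control wells (low) per plate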

[3] = H69AR cell proliferation blockers – human, duplicate replicates, primary screen (AID 580;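 active means viability at or under a set limit in both replicates, limit being median viability minus 3 SD, cut at about 48% in these data, passing the limit was not always enough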;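 further: 100% = mean luminescence of untreated wells and 0% = no signal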); conditions: H69AR lung tumor cells viability, ATP luminescence, 72 h; at 10 µM; stronger effect = lower value
[4] = MRP1 drug-resistance reversers in H69AR cells – cell-based, doxorubicin co-treatment, pilot screen (AID 601;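 active means viability loss from added drug above about 55%, and viability with drug at most 40%, in both replicates, limit read from the data, passing the limit was not always enough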); conditions: CellTiter-Glo, 72 h, at 10 µM; for differential viability (reversal): stronger effect = higher value
[5] = yeast transport mutant growth inhibition pilot in 384-well plates, post-Golgi transport modulator project (AID 636; in the data active means inhibition above about 31%); conditions: absorbance 615 nm, about 18 h, stronger effect = higher value
[6] = growth suppression of yeast trafficking mutant, preliminary HTS, modulators of trafficking downstream of Golgi apparatus project, 1536-format plate, OD 615 nm (AID 637; in the data active means inhibition above about 30%); conditions: yeast transport mutant growth, absorbance 615 nm, 18 h; stronger effect = higher value
[7] = H69AR cells + 2 uM doxorubicin, measured here: viability with 2 uM doxorubicin, stronger effect = lower value
[8] = H69AR cells, compound alone cytotoxicity

Row | Compound | viability [1] | viability [2] | viability [3] | differential viability (reversal) ([4]; H69AR cells + 2 uM doxorubicin) | viability [4, 7] [%] | viability [4, 8] [%] | inhibition [5] | inhibition [6]
1 | O=C(c1ccccc1)c1ccc(N2CCNCC2)cc1 | 129% (inactive) | 96.4% (inactive) | 84.5% (inactive) | -5.36% (inactive) | 89.9 | 84.5 | -2.05% (inactive) | 6.91% (inactive)
2 | O=S(=O)(c1cccc2c(S(=O)(=O)N3CCCC3)cccc12)N1CCCC1 | 72% (inactive) | 107% (inactive) | 93.5% (inactive) | 5.26% (inactive) | 88.2 | 93.5 | -9.18% (inactive) | -0.55% (inactive)
3 | CC1(C)CC(=O)CC(=Nc2ccc(C(=O)O)cc2)C1 | 92% (inactive) | 97.3% (inactive) | 87.7% (inactive) | -4.41% (inactive) | 92.1 | 87.7 | -3.64% (inactive) | -0.16% (inactive)
4 | CCOc1ccc(-c2nc(C#N)c(NCc3ccc4c(c3)OCO4)o2)cc1 | 68% (inactive) | 58.8% (inactive) | 70.4% (inactive) | 0.795% (inactive) | 69.6 | 70.4 | 1.03% (inactive) | -0.5% (inactive)
5 | C[C@]12CC[C@@H]3c4ccc(O)cc4C(=O)C[C@H]3[C@@H]1CC[C@@H]2O | 103% (inactive) | 89.2% (inactive) | 80.6% (inactive) | 2.45% (inactive) | 78.2 | 80.6 | -0.39% (inactive) | 2.67% (inactive)
6 | CC(C)Cc1ccc(C(C)C(=O)O)cc1 (stereo not drawn) | 99% (inactive) | 84.3% (inactive) | 97.8% (inactive) | 5.44% (inactive) | 92.3 | 97.8 | -1.95% (inactive) | 7.17% (inactive)
7 | O=C(CSc1nc2ccccc2[nH]1)c1ccc2c(c1)OCO2 | 79% (inactive) | 99.8% (inactive) | 107% (inactive) | 22.7% (inactive) | 83.8 | 107 | -0.68% (inactive) | -5.16% (inactive)
8 | Cc1cc2ccccc2c(=O)n1CC(=O)Nc1ccc2c(c1)OCO2 | 136% (inactive) | 86.6% (inactive) | 98.9% (inactive) | 5.25% (inactive) | 93.7 | 98.9 | -2.34% (inactive) | -7.05% (inactive)
9 | CC1(C)C(c2cccs2)=[N+]([O-])C2(CCCCC/C2=N\O)N1O (stereo not drawn) | 99% (inactive) | 101% (inactive) | 110% (inactive) | 18.4% (inactive) | 91.8 | 110 | -7.95% (inactive) | -1.27% (inactive)
10 | Cc1cccc(C)c1OCC(=O)Nc1cccc(NC(=O)c2ccco2)c1 | 97% (inactive) | 71.2% (inactive) | 84.6% (inactive) | 1.53% (inactive) | 83.1 | 84.6 | -3.29% (inactive) | -0.16% (inactive)
11 | O=[n+]1cc(-c2ccc(F)cc2)n([O-])c2c1CCC2 | 97% (inactive) | 100% (inactive) | 90.7% (inactive) | 1.25% (inactive) | 89.4 | 90.7 | -1.82% (inactive) | 1.97% (inactive)
12 | CCOc1ccccc1C1N(c2ccc(F)cc2)C(=O)C2CCCN21 (stereo not drawn) | 109% (inactive) | 111% (inactive) | 99% (inactive) | 19.2% (inactive) | 79.8 | 99 | -4.4% (inactive) | 2.18% (inactive)
13 | COc1cccc(NC(=O)C2CCCN2C(=O)Nc2cccc(F)c2)c1 (stereo not drawn) | 96% (inactive) | 103% (inactive) | 103% (inactive) | 8.87% (inactive) | 94 | 103 | -3.7% (inactive) | -3.06% (inactive)
14 | CCCn1cnc2c(cnn2-c2ccc(F)cc2)c1=O | 100% (inactive) | 90.9% (inactive) | 98.8% (inactive) | 1.56% (inactive) | 97.3 | 98.8 | -0.78% (inactive) | 0.16% (inactive)
15 | O=C(NC1CCCC1)C(c1cccs1)N(Cc1ccco1)C(=O)Cn1nnc(-c2cccs2)n1 (stereo not drawn) | 71% (inactive) | 87.3% (inactive) | 92.8% (inactive) | -1.47% (inactive) | 94.3 | 92.8 | -8.22% (inactive) | -0.48% (inactive)
16 | Cc1cc(C)n(Cc2cc(C)c(Cn3nc(C)cc3C)cc2C)n1 | 99% (inactive) | 101% (inactive) | 106% (inactive) | 12.2% (inactive) | 93.9 | 106 | -4.73% (inactive) | 1.64% (inactive)
17 | CCOC(=O)C1CCN(C(=O)CCCCn2c(=O)[nH]c3ccccc3c2=O)CC1 | 90% (inactive) | 114% (inactive) | 101% (inactive) | 6.14% (inactive) | 94.9 | 101 | 3.77% (inactive) | 2.62% (inactive)
18 | CC(C)n1nc(C(=O)Nc2nc3ccc(S(C)(=O)=O)cc3s2)c2ccccc2c1=O | 87% (inactive) | 86.1% (inactive) | 67.8% (inactive) | -4.21% (inactive) | 72 | 67.8 | -4.86% (inactive) | 2.73% (inactive)

Row | Compound | viability [1] | viability [2] | viability [3] | differential viability (reversal) ([4]; H69AR cells + 2 uM doxorubicin) | viability [4, 7] [%] | viability [4, 8] [%] | inhibition [5] | inhibition [6]
19 | O=C(NC1(C(F)(F)F)C(=O)Nc2c1c(=O)[nH]c(=O)n2Cc1ccco1)C1CCCCC1 (stereo not drawn) | 106% (inactive) | 97.6% (inactive) | 97.9% (inactive) | 17.5% (inactive) | 80.4 | 97.9 | -6.49% (inactive) | -1.82% (inactive)
20 | CC(O)Cn1cnc2c1c(=O)n(C)c(=O)n2C (stereo not drawn) | 107% (inactive) | 106% (inactive) | 95.8% (inactive) | -0.25% (inactive) | 96.1 | 95.8 | -1.04% (inactive) | 0.17% (inactive)
21 | CCOC(=O)N1CCN(C(=O)c2cn(CC)c3cc(N4CCN(C)CC4)c(F)cc3c2=O)CC1 | 100% (inactive) | 101% (inactive) | 104% (inactive) | 1.33% (inactive) | 103 | 104 | -7.26% (inactive) | 7.74% (inactive)
22 | COc1ccccc1-c1nnc(NC(=O)c2ccc(S(=O)(=O)N(C)Cc3ccccc3)cc2)o1 | 85% (inactive) | 23.9% (active) | 19.2% (active) | -25.1% (inactive) | 44.3 | 19.2 | 1.3% (inactive) | 6.56% (inactive)
23 | CCOC(=O)Cn1nnc(-c2ccc(SC)cc2)n1 | 96% (inactive) | 100% (inactive) | 98% (inactive) | 5.72% (inactive) | 92.3 | 98 | -8.38% (inactive) | -4.36% (inactive)
24 | COC(=O)Nc1ccc(S(=O)(=O)N2CCCCCC2)cc1 | 99% (inactive) | 93.7% (inactive) | 80.3% (inactive) | -10.7% (inactive) | 91 | 80.3 | -10.1% (inactive) | -2% (inactive)
25 | Cn1c(=O)n(CCC(=O)O)c2ccccc21 | 93% (inactive) | 111% (inactive) | 97.2% (inactive) | 13.1% (inactive) | 84.1 | 97.2 | -7.67% (inactive) | 5% (inactive)
26 | CC(C)CNS(=O)(=O)c1ccc(CCC(=O)NCc2ccco2)cc1 | 113% (inactive) | 88.6% (inactive) | 84.5% (inactive) | -3.21% (inactive) | 87.7 | 84.5 | -4.93% (inactive) | 1.29% (inactive)
27 | CN1CCN(S(=O)(=O)c2ccc(NC(=O)Nc3cccc(Cl)c3)cc2)CC1 | 96% (inactive) | 4.34% (active) | 65% (inactive) | -8.79% (inactive) | 73.8 | 65 | -3.6% (inactive) | 1.31% (inactive)
28 | Cc1ccc(Cn2nnc(C(=O)Nc3cccc(C)c3C)c2N)cc1 | 97% (inactive) | 63.1% (inactive) | 86.2% (inactive) | -7.94% (inactive) | 94.1 | 86.2 | -6.1% (inactive) | -2.3% (inactive)
29 | O=C(CCn1c(=O)sc2ccccc21)NCc1ccc2c(c1)OCO2 | 75% (inactive) | 111% (inactive) | 99.9% (inactive) | 8.43% (inactive) | 91.5 | 99.9 | -0.81% (inactive) | -2.91% (inactive)
30 | CC(C)OC(=O)C(C)(C)Oc1ccc(C(=O)c2ccc(Cl)cc2)cc1 | 88% (inactive) | 90.1% (inactive) | 103% (inactive) | 8.95% (inactive) | 94.5 | 103 | 0.78% (inactive) | -7.67% (inactive)
31 | COC(=O)c1ccc(COC(=O)c2c(C)nn(Cc3ccccc3Cl)c2Cl)o1 | 69% (inactive) | 94.6% (inactive) | 86.2% (inactive) | 4.08% (inactive) | 82.1 | 86.2 | -4.38% (inactive) | 3.82% (inactive)
32 | CCOC(=O)N1CCN(C(=O)CN(Cc2ccccc2)S(=O)(=O)c2ccc(OC)c(C)c2)CC1 | 106% (inactive) | 102% (inactive) | 94.7% (inactive) | -7.75% (inactive) | 102 | 94.7 | -0.13% (inactive) | -3.45% (inactive)
33 | CC(C)(C)n1ncc2c(=O)n(CC(=O)NCc3ccc(F)cc3)cnc21 | 95% (inactive) | 63.4% (inactive) | 14.6% (active) | -59.8% (inactive) | 74.4 | 14.6 | 2.43% (inactive) | -5.27% (inactive)
34 | CCC(c1c(C)n(C)n(-c2ccccc2)c1=O)c1c(C)n(C)n(-c2ccccc2)c1=O | 78% (inactive) | 103% (inactive) | 100% (inactive) | 8.48% (inactive) | 91.5 | 100 | -5.21% (inactive) | 4.73% (inactive)
35 | N#CCC(=O)N1CCn2c1nc1ccccc12 | 99% (inactive) | 95% (inactive) | 87.7% (inactive) | -0.78% (inactive) | 88.5 | 87.7 | 0.13% (inactive) | 0.33% (inactive)
36 | O=C(O)c1ccc(COc2ccc(Cl)cc2)o1 | 92% (inactive) | 84.7% (inactive) | 98.1% (inactive) | 9.97% (inactive) | 88.1 | 98.1 | -0.26% (inactive) | -2.13% (inactive)
